Our source for the inhibition values is ChEMBL document CHEMBL2331148, “Design and synthesis of imidazole and triazole derivatives as Lp-PLA₂ inhibitors and the unexpected discovery of highly potent quaternary ammonium salts” (Bioorg Med Chem Lett, 2013).

The species named for assay [1] is Homo sapiens. The assay is described as follows: Inhibition of human plasma Lp-PLA2 at 1 nM by liquid scintillation counting. In kind it is cell-free. The method in brief:
(§1)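 Plasma used as the enzyme source. Compounds were added from DMSO solution to buffer of 50 mmol/L HEPES (pH 7.4) and 150 mmol/L NaCl. Preincubated 5 min at 37 °C, then [3H]PAF (1uCi) was added and incubated 10 min at 37 °C. Lipids were extracted with CHCl3/MeOH (2:1) and centrifuged at 12000g, 4 °C, 15 min. Supernatant radioactivity was counted. Result is % inhibition at the tested concentration.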

Assay [2] is filed under the species Homo sapiens. The assay is described as follows: Inhibition of human plasma Lp-PLA2 at 10 nM by liquid scintillation counting. The class given is cell-free. The method in brief:
as §1

The species entered for assay [3] is Oryctolagus cuniculus. The assay is described as follows: Inhibition of rabbit plasma Lp-PLA2 at 10 nM by liquid scintillation counting. The class given is cell-free. The method in brief: as §1
Assay [4] is filed under the species Oryctolagus cuniculus. The assay is described as follows: Inhibition of rabbit plasma Lp-PLA2 at 100 nM by liquid scintillation counting. The class given is cell-free. A digest of the protocol: as §1
Assay [5] is filed under the species Oryctolagus cuniculus. The assay is described as follows: Inhibition of rabbit plasma Lp-PLA2 at 1 microM by liquid scintillation counting. The class given is cell-free. The method in brief: as §1
The species entered for assay [6] is Oryctolagus cuniculus. The assay can be described thus: Inhibition of rabbit plasma Lp-PLA2 at 10 microM by liquid scintillation counting. In kind it is cell-free. The method in brief:
as §1

Assay [7] concerns Mus musculus. The assay is described as follows: Inhibition of plasma Lp-PLA2 in Apo-E mouse model at 50 mg/kg, ip measured after 24 hrs by in vivo inhibition assay. The class given is functional, organism-based. Set-up: dose 50 mg/kg.
The test system of assay [8] is Mus musculus. The assay can be described thus: Inhibition of plasma Lp-PLA2 in Apo-E mouse model at 50 mg/kg, ip measured after 12 hrs by in vivo inhibition assay. The class given is functional, organism-based. Set-up: dose 50 mg/kg.

Active and inactive are the calls of the source. The rule behind the calls is not given here.

As for `CC(C)N(C)Cc1nnc(Cn2c(SCc3ccc(F)cc3)nc(=O)c3c2CCC3)n1Cc1ccc(-c2ccc(C(F)(F)F)cc2)cc1`, the inhibition (commonly the share of the control response that was lost under treatment) in the assay filed under Homo sapiens [1] stood at 35%; in the assay filed under Homo sapiens [2], 77%; in the assay listed under Oryctolagus cuniculus [3] it was 13%; in the assay filed under Oryctolagus cuniculus [4], 85%.

On to `C[C@@H]1CN(Cc2nnc(Cn3c(SCc4ccc(F)cc4)nc(=O)c4c3CCC4)n2Cc2ccc(-c3ccc(C(F)(F)F)cc3)cc2)C[C@H](C)O1`, for which the inhibition in the assay listed under Homo sapiens [1] was determined as 23%; in the assay listed under Homo sapiens [2], 69%; in the assay filed under Oryctolagus cuniculus [3], 16%; in the assay listed under Oryctolagus cuniculus [4] it was 76%.

Regarding `C[N+](C)(Cc1ccc(F)cc1)Cc1cnc(Cn2c(SCc3ccc(F)cc3)nc(=O)c3c2CCC3)n1Cc1ccc(-c2ccc(C(F)(F)F)cc2)cc1`, the inhibition turned out to be 85% in the assay listed under Homo sapiens [1], 97% in the assay listed under Homo sapiens [2], 97% in the assay listed under Oryctolagus cuniculus [3] and 99% in the assay listed under Oryctolagus cuniculus [4].

On to `CC(C)c1nnc(Cn2c(SCc3ccc(F)cc3)nc(=O)c3c2CCC3)n1Cc1ccc(-c2ccc(C(F)(F)F)cc2)cc1`, for which the inhibition turned out to be 71% in the assay listed under Homo sapiens [1], 92% in the assay listed under Homo sapiens [2], 34% in the assay filed under Oryctolagus cuniculus [3] and 91% in the assay listed under Oryctolagus cuniculus [4].

In the case of `CCCc1nnc(Cn2c(SCc3ccc(F)cc3)nc(=O)c3c2CCC3)n1Cc1ccc(-c2ccc(C(F)(F)F)cc2)cc1`, the inhibition is 65% in the assay listed under Homo sapiens [1], 88% in the assay filed under Homo sapiens [2], 25% in the assay listed under Oryctolagus cuniculus [3] and 88% in the assay filed under Oryctolagus cuniculus [4].

For the molecule `CCN(CC)CCn1c(-c2ccc(-c3ccc(C(F)(F)F)cc3)cc2)cnc1Cn1c(SCc2ccc(F)cc2)nc(=O)c2c1CCC2`, the inhibition turned out to be 16% in the assay filed under Oryctolagus cuniculus [5] and 20% in the assay listed under Oryctolagus cuniculus [6].

In the case of `Cc1nnc(Cn2c(SCc3ccc(F)cc3)nc(=O)c3c2CCC3)n1Cc1ccc(-c2ccc(C(F)(F)F)cc2)cc1`, the inhibition was 11% in the assay listed under Homo sapiens [1], 73% in the assay filed under Homo sapiens [2], 10% in the assay filed under Oryctolagus cuniculus [3] and 79% in the assay listed under Oryctolagus cuniculus [4].

`CCN(CC)Cc1nnc(Cn2c(SCc3ccc(F)cc3)nc(=O)c3c2CCC3)n1Cc1ccc(-c2ccc(C(F)(F)F)cc2)cc1`: the inhibition in the assay filed under Homo sapiens [1] was 60%; in the assay listed under Homo sapiens [2], 78%; in the assay listed under Oryctolagus cuniculus [3], 21%; in the assay filed under Oryctolagus cuniculus [4], 85%.

In the case of `O=c1nc(SCc2ccc(F)cc2)n(Cc2nnc(CO)n2Cc2ccc(-c3ccc(C(F)(F)F)cc3)cc2)c2c1CCC2`, the inhibition was 58% in the assay filed under Homo sapiens [1], 65% in the assay filed under Homo sapiens [2], 23% in the assay filed under Oryctolagus cuniculus [3] and 73% in the assay listed under Oryctolagus cuniculus [4].

In the case of `C[N+](C)(Cc1ccc(F)cc1)Cc1nnc(Cn2c(SCc3ccc(F)cc3)nc(=O)c3c2CCC3)n1Cc1ccc(-c2ccc(C(F)(F)F)cc2)cc1`, in the assay with Mus musculus [7], the inhibition result was “Active”. In addition, the inhibition in the assay filed under Homo sapiens [1] was 95%; in the assay filed under Homo sapiens [2] it was 99%; in the assay listed under Oryctolagus cuniculus [3], 91%; in the assay filed under Oryctolagus cuniculus [4], 97%.

With `O=c1nc(SCc2ccc(F)cc2)n(Cc2ncc(CN3CCCCC3)n2Cc2ccc(-c3ccc(C(F)(F)F)cc3)cc2)c2c1CCC2`, the inhibition amounted to 58% in the assay filed under Homo sapiens [1], 69% in the assay listed under Homo sapiens [2], 11% in the assay listed under Oryctolagus cuniculus [3] and 86% in the assay listed under Oryctolagus cuniculus [4].

As for `CN(C)Cc1nnc(Cn2c(SCc3ccc(F)cc3)nc(=O)c3c2CCC3)n1Cc1ccc(-c2ccc(C(F)(F)F)cc2)cc1`, the inhibition in the assay listed under Homo sapiens [1] is 62%; in the assay filed under Homo sapiens [2] it was 85%; in the assay filed under Oryctolagus cuniculus [3], 21%; in the assay listed under Oryctolagus cuniculus [4], 88%.

Consider `CCS(=O)(=O)NCc1nnc(Cn2c(SCc3ccc(F)cc3)nc(=O)c3c2CCC3)n1Cc1ccc(-c2ccc(C(F)(F)F)cc2)cc1`, for which the inhibition in the assay filed under Homo sapiens [1] was found to be 49%; in the assay listed under Homo sapiens [2] it was 68%; in the assay filed under Oryctolagus cuniculus [3] it was 7%; in the assay listed under Oryctolagus cuniculus [4], 75%.

Turning to `CCN1CCN(Cc2nnc(Cn3c(SCc4ccc(F)cc4)nc(=O)c4c3CCC4)n2Cc2ccc(-c3ccc(C(F)(F)F)cc3)cc2)CC1`, the inhibition in the assay filed under Homo sapiens [1] turned out to be 64%; in the assay listed under Homo sapiens [2], 82%; in the assay listed under Oryctolagus cuniculus [3], 20%; in the assay listed under Oryctolagus cuniculus [4], 90%.

In the case of `CC(=O)NCc1nnc(Cn2c(SCc3ccc(F)cc3)nc(=O)c3c2CCC3)n1Cc1ccc(-c2ccc(C(F)(F)F)cc2)cc1`, the inhibition turned out to be 44% in the assay filed under Homo sapiens [1], 67% in the assay listed under Homo sapiens [2], 8% in the assay listed under Oryctolagus cuniculus [3] and 67% in the assay filed under Oryctolagus cuniculus [4].

As for `O=c1nc(SCc2ccc(F)cc2)n(Cc2nccn2Cc2ccc(-c3ccccc3)cc2)c2c1CCC2`, the inhibition in the assay listed under Oryctolagus cuniculus [6] is 3%.

For `O=c1nc(SCc2ccc(F)cc2)n(Cc2nnc(C3CC3)n2Cc2ccc(-c3ccc(C(F)(F)F)cc3)cc2)c2c1CCC2`, the inhibition in the assay filed under Homo sapiens [1] was found to be 68%; in the assay filed under Homo sapiens [2] it was 93%; in the assay listed under Oryctolagus cuniculus [3], 34%; in the assay listed under Oryctolagus cuniculus [4], 87%.

In the assay listed under Oryctolagus cuniculus [6], `Cc1ccc(-c2ccc(Cn3ccnc3Cn3c(SCc4ccc(F)cc4)nc(=O)c4c3CCC4)cc2)cc1` showed an inhibition of 28%.

Turning to `CCN(CC)CCN(Cc1ccc(-c2ccc(C(F)(F)F)cc2)cc1)C(=O)Cn1c(SCc2ccc(F)cc2)nc(=O)c2c1CCC2`, the inhibition result in the assay on Mus musculus [8] is “Active”. Also, the inhibition is 80% in the assay filed under Homo sapiens [1], 95% in the assay filed under Homo sapiens [2], 82% in the assay listed under Oryctolagus cuniculus [3] and 99% in the assay filed under Oryctolagus cuniculus [4].

`CN(C)Cc1cnc(Cn2c(SCc3ccc(F)cc3)nc(=O)c3c2CCC3)n1Cc1ccc(-c2ccc(C(F)(F)F)cc2)cc1`: the inhibition in the assay filed under Homo sapiens [1] worked out at 54%; in the assay listed under Homo sapiens [2], 75%; in the assay listed under Oryctolagus cuniculus [3], 13%; in the assay filed under Oryctolagus cuniculus [4], 87%.

In the case of `CCN(CC)Cc1cnc(Cn2c(SCc3ccc(F)cc3)nc(=O)c3c2CCC3)n1Cc1ccc(-c2ccc(C(F)(F)F)cc2)cc1`, the inhibition in the assay filed under Homo sapiens [1] worked out at 52%; in the assay listed under Homo sapiens [2], 75%; in the assay filed under Oryctolagus cuniculus [3], 10%; in the assay listed under Oryctolagus cuniculus [4], 88%.

Take `CN(C)C1CCN(Cc2nnc(Cn3c(SCc4ccc(F)cc4)nc(=O)c4c3CCC4)n2Cc2ccc(-c3ccc(C(F)(F)F)cc3)cc2)CC1`: the inhibition in the assay filed under Homo sapiens [1] was 57%; in the assay filed under Homo sapiens [2], 71%; in the assay filed under Oryctolagus cuniculus [3], 11%; in the assay filed under Oryctolagus cuniculus [4], 82%.

On to `CCCCCCCCCCCCn1ccnc1Cn1c(SCc2ccc(F)cc2)nc(=O)c2c1CCC2`, for which the inhibition in the assay filed under Oryctolagus cuniculus [5] was found to be 42%; in the assay listed under Oryctolagus cuniculus [6] it was 88%.

`C[N+](C)(C)Cc1nnc(Cn2c(SCc3ccc(F)cc3)nc(=O)c3c2CCC3)n1Cc1ccc(-c2ccc(C(F)(F)F)cc2)cc1`: the inhibition is 77% in the assay listed under Homo sapiens [1], 97% in the assay filed under Homo sapiens [2], 91% in the assay listed under Oryctolagus cuniculus [3] and 93% in the assay filed under Oryctolagus cuniculus [4].

Consider `CCn1c(Cn2c(SCc3ccc(F)cc3)nc(=O)c3c2CCC3)nnc1-c1ccc(-c2ccc(C(F)(F)F)cc2)cc1`, for which the inhibition in the assay filed under Oryctolagus cuniculus [5] amounted to 21%; in the assay listed under Oryctolagus cuniculus [6], 34%.

`CCCCCCCCCCc1cnc(Cn2c(SCc3ccc(F)cc3)nc(=O)c3c2CCC3)n1CCN(CC)CC` showed an inhibition in the assay filed under Oryctolagus cuniculus [6] of 6%.

Take `COC(=O)C(C)(C)N1CCN(Cc2nnc(Cn3c(SCc4ccc(F)cc4)nc(=O)c4c3CCC4)n2Cc2ccc(-c3ccc(C(F)(F)F)cc3)cc2)CC1`: the inhibition is 45% in the assay filed under Homo sapiens [1], 51% in the assay listed under Homo sapiens [2], 15% in the assay filed under Oryctolagus cuniculus [3] and 67% in the assay listed under Oryctolagus cuniculus [4].

For `O=c1nc(SCc2ccc(F)cc2)n(Cc2ncc(C[N+]3(Cc4ccc(F)cc4)CCCC3)n2Cc2ccc(-c3ccc(C(F)(F)F)cc3)cc2)c2c1CCC2`, the inhibition in the assay filed under Homo sapiens [1] came out at 79%; in the assay listed under Homo sapiens [2], 97%; in the assay listed under Oryctolagus cuniculus [3], 88%.

Consider `O=c1nc(SCc2ccc(F)cc2)n(Cc2nccn2Cc2ccc(-c3ccc(C(F)(F)F)cc3)cc2)c2c1CCC2`, for which the inhibition is 17% in the assay listed under Oryctolagus cuniculus [4] and 80% in the assay listed under Oryctolagus cuniculus [5].

In turn, `CCCCCCCCCCc1nnc(Cn2c(SCc3ccc(F)cc3)nc(=O)c3c2CCC3)n1CC` displayed an inhibition in the assay filed under Oryctolagus cuniculus [6] of 27%.

In the case of `CC(O)c1nnc(Cn2c(SCc3ccc(F)cc3)nc(=O)c3c2CCC3)n1Cc1ccc(-c2ccc(C(F)(F)F)cc2)cc1` (configuration not stated), the inhibition in the assay filed under Homo sapiens [1] came to 68%; in the assay filed under Homo sapiens [2], 89%; in the assay filed under Oryctolagus cuniculus [3], 29%; in the assay filed under Oryctolagus cuniculus [4] it was 90%.

As to `CCn1c(Cc2ccc(-c3ccc(C(F)(F)F)cc3)cc2)nnc1Cn1c(SCc2ccc(F)cc2)nc(=O)c2c1CCC2`, the inhibition in the assay filed under Oryctolagus cuniculus [6] turned out to be 40%.

As for `CN(Cc1ccc(F)cc1)Cc1nnc(Cn2c(SCc3ccc(F)cc3)nc(=O)c3c2CCC3)n1Cc1ccc(-c2ccc(C(F)(F)F)cc2)cc1`, the inhibition in the assay filed under Homo sapiens [1] is 71%; in the assay listed under Homo sapiens [2], 93%; in the assay listed under Oryctolagus cuniculus [3] it was 10%; in the assay filed under Oryctolagus cuniculus [4], 90%.

Consider `CN(Cc1nnc(Cn2c(SCc3ccc(F)cc3)nc(=O)c3c2CCC3)n1Cc1ccc(-c2ccc(C(F)(F)F)cc2)cc1)C1CC1`, for which the inhibition in the assay listed under Homo sapiens [1] is 38%; in the assay listed under Homo sapiens [2], 77%; in the assay listed under Oryctolagus cuniculus [3] it was 16%; in the assay filed under Oryctolagus cuniculus [4], 86%.

For `O=c1nc(SCc2ccc(F)cc2)n(Cc2ncc(CN3CCCC3)n2Cc2ccc(-c3ccc(C(F)(F)F)cc3)cc2)c2c1CCC2`, the inhibition came out at 21% in the assay filed under Homo sapiens [1], 67% in the assay listed under Homo sapiens [2], 10% in the assay filed under Oryctolagus cuniculus [3] and 79% in the assay filed under Oryctolagus cuniculus [4].

For `O=c1nc(SCc2ccc(F)cc2)n(Cc2nncn2Cc2ccc(-c3ccc(C(F)(F)F)cc3)cc2)c2c1CCC2`, the inhibition in the assay filed under Oryctolagus cuniculus [4] came out at 67%; in the assay listed under Oryctolagus cuniculus [5], 95%.

Take `O=c1nc(SCc2ccc(F)cc2)n(Cc2nccn2Cc2ccc(-c3ccc(Cl)cc3)cc2)c2c1CCC2`: the inhibition in the assay listed under Oryctolagus cuniculus [5] amounted to 2%; in the assay filed under Oryctolagus cuniculus [6], 50%.
